Published values of several laboratories.
Protocols differ between the studies behind these lines.
CASR: Extracellular calcium-sensing receptor (CASR, Homo sapiens, UniProt P41180)
F10: Coagulation factor X (F10, Homo sapiens, UniProt P00742)
CNR2: Cannabinoid receptor 2 (CNR2, Homo sapiens, UniProt P34972)

SMILES | target | observed | mode | method | notes | endpoint | value
C[C@@H](NCCCc1cccc(C(F)(F)F)c1)c1cccc2ccccc12 | CASR | G protein activation | agonist | BRET |  | EC50 | 71 nM
CC(=O)N[C@H]1Cc2ccc(cc2)OCCCC[C@@H](C(=O)N[C@@H](CCCNC(=N)N)C(=O)c2nc3ccccc3s2)NC(=O)[C@H](CC(C)C)NC1=O | F10 | enzyme activity | inhibitor | absorbance | with preincubation | IC50 | 2650 nM
CNC(C)Cc1ccc2c(c1)OCO2 (stereo not shown) | Solute carrier family 22 member 2 (SLC22A2, Homo sapiens, UniProt O15244) | transporter uptake | inhibitor |  |  | Ki | 1900 nM
C=C1CC/C=C(\C)CC[C@@H]2[C@@H]1CC2(C)C | CNR2 | ligand displacement |  | radioligand | cell membranes | Ki | > 10000 nM
CNC(=O)c1ccc(-c2cnn3ccc(C(=O)N(C)c4ccc(Cl)c(C(=O)O)c4)cc23)cc1 | Histamine H3 receptor (HRH3, Homo sapiens, UniProt Q9Y5N1) | cell-free assay |  |  |  | IC50 | > 30000 nM
CC(C)C[C@@H]1NC(=O)[C@H](C(C)(C)C)NC(=O)[C@H](Cc2ccc(O)cc2)NC(=O)[C@@H]2CCCN2C(=O)[C@H](CCCCN)NC(=O)[C@H](CCCNC(=N)N)NC1=O | Neurotensin receptor type 1 (Ntsr1, Rattus norvegicus, UniProt P20789) | ligand displacement |  | flow cytometry |  | Ki | > 100000 nM
CCC(CC)(NC(=O)c1ccc(C2CC2)c(Cc2ccc(F)cc2)n1)C(=O)NCCOCCOCCNC(=O)c1ccc2c(c1)C1(OC2=O)c2ccc(N(C)C)cc2[Si](C)(C)c2cc(N(C)C)ccc21 | CNR2 | ligand displacement |  | radioligand | cell membranes | Ki | 676 nM
CC(=O)N[C@H]1C/C=C/COc2ccc(cc2)C[C@@H](C(=O)N[C@@H](CCCNC(=N)N)C(=O)c2nc3ccccc3s2)NC(=O)[C@H](CC(C)C)NC1=O | F10 | enzyme activity | inhibitor | absorbance | with preincubation | IC50 | 8810 nM
CC(NCc1cccc(-n2cccn2)c1)c1csc2ccccc12 (stereo not shown) | CASR | G protein activation | agonist | BRET |  | EC50 | 444 nM
CCCCCc1cc(O)c2c(c1)OC(C)(C)[C@@H]1CC[C@@H](C)C=C21 | CNR2 | ligand displacement |  | radioligand | cell membranes | Ki | 28 nM
